Data on two substances can be found in ChEMBL document CHEMBL1127616, “Synthesis, structural characterization, and antitumor properties of a novel class of large-ring platinum(II) chelate complexes incorporating the cis-1,4-diaminocyclohexane ligand in a unique locked boat conformation” (J Med Chem, 1994).

The subject of experiment [1] is L1210. Nature of the experiment: Tested for in vivo weight change against murine L1210 leukemia at the dose of 3.0 mg/kg per injection in experiment 1. In kind it is functional, organism-based. Conditions: Mus musculus. A digest of the protocol:
(§1)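 Leukemia life-span assays used CD2F1 (Balb/c × DBA/2F1) mice weighing 18–22 g. Cells were inoculated IP on day 0, and compounds in 0.9% saline were given IP, dosed by average cage weight. Weight change is the difference in mean group weight between the last and first treatment days.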

Experiment [2] concerns L1210. Nature of the experiment: Tested for the ratio of number of survivors / total number after 60 days at the dose of 1.5 mg/kg per injection against murine leukemia L1210 experiment 1. In kind it is functional, organism-based. Conditions: Mus musculus. A digest of the protocol: (§2)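 CD2F1 (Balb/c × DBA/2F1) mice, 18–22 g, randomized and inoculated IP with counted leukemia cells on day 0, then re-randomized. Three IP treatments, dissolved in 0.9% saline and dosed on average cage weight, with dose in mg/kg per injection across a full toxic-to-ineffective range. Median life span and %T/C were recorded. Survivors at 60 days were counted as cured and excluded from %T/C.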

Experiment [3] relates to L1210. Nature of the experiment: Tested for in vivo weight change against murine L1210 Pt-resistant leukemia at the dose of 3.0 mg/kg per injection in experiment 1. In kind it is functional, organism-based. Conditions: Mus musculus. The gist of the method:
as §1

Experiment [4] concerns Mus musculus. Nature of the experiment: Tested for median life span against solid tumor P388 Pt-resistant leukemia at 3.7 mg/kg per injection. In kind it is functional, organism-based. The gist of the method: (§3)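 Murine leukemia life span assay in CD2F1 (Balb/c × DBA/2F1) mice, 18–22 g, randomized, with IP tumor cell inoculation on day 0. Depending on the model, the inoculum was 1 × 10^4 cells with IP dosing on days 3, 7 and 11, or 1 × 10^6 cells with IP dosing on days 1, 5 and 9. Drug was given in 0.9% saline, mg/kg per injection, by average cage weight. Read-outs were median day of death and %T/C. Mice alive 60 days after treatment counted as cured and were excluded.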

In experiment [5] the test system is Mus musculus. Kind of experiment: Tested for the ratio of treated and control against solid tumor murine P388 leukemia 3.7 mg/kg per injection in experiment 2; T/C. In kind it is functional, organism-based. A digest of the protocol:
as §3

The subject of experiment [6] is L1210. Kind of experiment: Tested for the ratio of treated and control against solid tumor murine L1210 Pt-resistant leukemia 1.5 mg/kg per injection in experiment 1; T/C. Conditions: Mus musculus. In kind it is functional, organism-based. The gist of the method:
as §3

Experiment [7] deals with Mus musculus. Nature of the experiment: Tested for the ratio of number of survivors / total number after 60 days at the dose of 2.3 mg/kg per injection against murine P388 Pt-resistant leukemia. In kind it is functional, organism-based. A digest of the protocol: as §2
Experiment [8] has as its system L1210. Kind of experiment: Tested for median life span against solid tumor L1210 Pt-resistant leukemia at 1.6 mg/kg per injection in experiment 2. In kind it is functional, organism-based. Conditions: Mus musculus. A digest of the protocol: (§4)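 CD2F1 mice weighing 18–22 g were inoculated IP with leukemia cells on day 0. Compounds in 0.9% saline were given IP in three injections, dosed by average cage weight, over a dose range from toxic to ineffective. Median life span was recorded, with cause of death assessed at necropsy and 60-day survivors counted as cured.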

Experiment [9] relates to L1210. Kind of experiment: Tested for the ratio of number of survivors / total number after 60 days at the dose of 3.0 mg/kg per injection against murine L1210 Pt-resistant leukemia in experiment 1. In kind it is functional, organism-based. Conditions: Mus musculus. A digest of the protocol:
as §2

Experiment [10] deals with Colon carcinoma cell. Nature of the experiment: Tested for net cell kill tumor burden reduction during therapy at the dose 2.5 mg/kg in colon carcinoma. In kind it is functional, organism-based. Also noted: dose 2.5 mg/kg. Conditions: Mus musculus.
Experiment [11] relates to L1210. Nature of the experiment: Tested for the ratio of treated and control against solid tumor murine L1210 leukemia 1.5 mg/kg per injection in experiment 1; T/C. In kind it is functional, organism-based. Conditions: Mus musculus. The gist of the method: as §3
The test system of experiment [12] is L1210. Kind of experiment: Tested for in vivo weight change against murine L1210 Pt-resistant leukemia at the dose of 1.5 mg/kg per injection in experiment 1. In kind it is functional, organism-based. Conditions: Mus musculus. The gist of the method: as §1
The test system of experiment [13] is P388. Nature of the experiment: Tested for in vivo weight change against murine P388 leukemia at the dose of 5.0 mg/kg per injection. In kind it is functional, organism-based. Conditions: Mus musculus. The gist of the method: as §1
For experiment [14], the system named is L1210. Kind of experiment: Tested for median life span against solid tumor L1210 leukemia at 6.0 mg/kg per injection in experiment 1. In kind it is functional, organism-based. Conditions: Mus musculus. A digest of the protocol:
as §4

The test system of experiment [15] is L1210. Kind of experiment: Tested for median life span against solid tumor L1210 leukemia at 5.0 mg/kg per injection in experiment 2. In kind it is functional, organism-based. Conditions: Mus musculus. The gist of the method:
as §4

For experiment [16], the system named is Mus musculus. Nature of the experiment: Tested for in vivo weight change against murine B16 melanoma at the dose of 9.0 mg/kg per injection. In kind it is functional, organism-based. A digest of the protocol:
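B6C3F1 (C57BL/6 × C3HF1) mice weighing 18–22 g received trocar tumor fragments SC on day 0. Compounds in 0.9% saline were given IP on a three-injection schedule, dosed by average cage weight. Weight change is the maximum treatment-related weight loss during the growth-delay assay.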

Experiment [17] deals with L1210. Kind of experiment: Tested for in vivo weight change against murine L1210 Pt-resistant leukemia at the dose of 10 mg/kg per injection in experiment 2. In kind it is functional, organism-based. Conditions: Mus musculus. A digest of the protocol:
as §1

Experiment [18] relates to M5076. Kind of experiment: Tested for net cell kill tumor burden reduction during therapy at the dose 9.0 mg/kg in M5076 sarcoma. Also noted: dose 9 mg/kg. In kind it is functional, organism-based. Conditions: Mus musculus. A digest of the protocol:
(§5)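 Solid tumor growth delay assay; B16 melanoma and M5076 sarcoma were run in B6C3F1 (C57BL/6 × C3HF1) mice of 18–22 g. Tumor fragments were implanted SC on day 0, then drug in 0.9% saline was given IP on days 1, 5, 9 or days 3, 7, 11, mg/kg per injection. T − C is the difference in days for treated and control tumors to reach 750 mg. Net log cell kill is tumor burden reduction during therapy. Cured mice were excluded.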

Experiment [19] deals with L1210. Nature of the experiment: Tested for the ratio of treated and control against solid tumor murine L1210 leukemia 6.0 mg/kg per injection in experiment 1; T/C. In kind it is functional, organism-based. Conditions: Mus musculus. A digest of the protocol:
as §3

The test system of experiment [20] is L1210. Nature of the experiment: Tested for median life span against solid tumor L1210 Pt-resistant leukemia at 4.0 mg/kg per injection in experiment 1. In kind it is functional, organism-based. Conditions: Mus musculus. The gist of the method:
as §4

The subject of experiment [21] is Mus musculus. Nature of the experiment: Tested for in vivo weight change against murine P388 leukemia at the dose of 10 mg/kg per injection. In kind it is functional, organism-based. The gist of the method: as §1
The subject of experiment [22] is M5076 sarcoma (Mus musculus). Nature of the experiment: Tested for the ratio of treated and control tumor to reach 750 mg against murine solid tumor M5076 sarcoma 4.0 mg/kg per injection.
The test system of experiment [23] is Mus musculus. Kind of experiment: tested for in vivo weight change against murine M5076 sarcoma at the dose of 9.0 mg/kg per injection. In kind it is functional, organism-based. The gist of the method:
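Host weight change in the SC M5076 sarcoma growth delay test in B6C3F1 mice. Drug was given IP in 0.9% saline, mg/kg per injection. Weight change is the maximum treatment-related weight loss.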

Experiment [24] concerns L1210. Kind of experiment: Tested for the ratio of number of survivors / total number after 60 days at the dose of 10 mg/kg per injection against murine L1210 Pt-resistant leukemia in experiment 2. In kind it is functional, organism-based. Conditions: Mus musculus. The gist of the method: as §2
For experiment [25], the system named is L1210. Nature of the experiment: Tested for in vivo weight change against murine L1210 Pt-resistant leukemia at the dose of 6.0 mg/kg per injection. In kind it is functional, organism-based. Conditions: Mus musculus. The gist of the method:
as §1

Experiment [26] relates to L1210. Kind of experiment: Tested for median life span against solid tumor L1210 Pt-resistant leukemia at 10 mg/kg per injection in experiment 2. In kind it is functional, organism-based. Conditions: Mus musculus. The gist of the method:
as §4

For experiment [27], the system named is Mus musculus. Nature of the experiment: Tested for the ratio of treated and control against solid tumor murine P388 Pt-resistant leukemia 10 mg/kg per injection; T/C. In kind it is functional, organism-based. A digest of the protocol: as §3
Experiment [28] relates to Mus musculus. Nature of the experiment: Tested for the ratio of number of survivors / total number after 60 days at the dose of 5.0 mg/kg per injection against murine P388 Pt-resistant leukemia. In kind it is functional, organism-based. A digest of the protocol:
as §2

For experiment [29], the system named is Mus musculus. Nature of the experiment: Tested for net cell kill tumor burden reduction during therapy at the dose 9.0 mg/kg in B16 melanoma. In kind it is functional, organism-based. Also noted: dose 9 mg/kg. The gist of the method: as §5
Experiment [30] concerns L1210. Nature of the experiment: Tested for the ratio of number of survivors / total number after 60 days at the dose of 4.0 mg/kg per injection against murine leukemia L1210 experiment 1. In kind it is functional, organism-based. Conditions: Mus musculus. A digest of the protocol: as §2
Experiment [31] deals with L1210. Nature of the experiment: Tested for the ratio of treated and control against solid tumor murine L1210 Pt-resistant leukemia 6.0 mg/kg per injection; T/C. In kind it is functional, organism-based. Conditions: Mus musculus. A digest of the protocol: as §3
For experiment [32], the system named is Mus musculus. Nature of the experiment: Tested for the ratio of number of survivors / total number after 60 days at the dose of 10 mg/kg per injection against murine leukemia P388. In kind it is functional, organism-based. A digest of the protocol: as §2

As a reminder, the T/C is the ratio of treated to control. As for [Pt(cis-1,4-dach)CL2], the Weight change in experiment [1] was -4.8 g; in [3] it was -4.3 g; in experiment [12], 1.9 g. In addition, the 60-day survivors was 0 in experiment [2], 0 in experiment [7] and 2 in experiment [9]. Moreover, the MLS in experiment [4] was 25.8 days; in experiment [8], 15 days. In addition, in experiment [5], the T/C was found to be 234%. The Ratio in experiment [6] is 154%; in experiment [11], 217%. Besides, the Log net cell kill in [10] was -0.4.
In the case of CISPLATIN, the Weight change in [13] is 0.2 g; in [16] it was -4.5 g; in [17] it was -4.8 g; in experiment [21], -5.5 g; in experiment [23] it was -5.1 g; in experiment [25], -3.7 g. Moreover, the MLS in [14] worked out at 18.5 days; in [15] it was 16 days; in experiment [20], 11.1 days; in experiment [26], 12.4 days. Moreover, the results for the Log net cell kill in experiment [18] and in experiment [29] were 0.8 and -0.4, respectively. Moreover, the results for the Ratio in experiment [19] and in experiment [31] were 175% and 118%, respectively. Also, the T-C in [22] is 15.9 days. The Survivors was found to be 0 in experiment [24], 0 in [28], 1 in experiment [30] and 3 in [32]. The T/C in [27] is 123%.
